Bioassay records as filed in PubChem.
NR2E3 ag-1: NR2E3 agonists in two-hybrid cells, primary screen, cell-based, luminescence, CHO-S, Gal4-NCOR/VP16-NR2E3; Photoreceptor-specific nuclear receptor (Homo sapiens), Q9Y5X4; luciferase; inhibition of corepressor binding, % at 3.98 µM; hit rate 0.35% among 360,000; AID 602229, 2012;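 active means inhibition above the mean of all tested compounds plus 3 SD, cut at about 70% in these data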;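 further: 0% = DMSO with NR2E3 transfected cells and 100% = cells lacking NR2E3 construct; higher means lower luciferase signal from less NR2E3 corepressor binding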
Target sequence (Q9Y5X4 whole entry, looked up, the tested form may be a part): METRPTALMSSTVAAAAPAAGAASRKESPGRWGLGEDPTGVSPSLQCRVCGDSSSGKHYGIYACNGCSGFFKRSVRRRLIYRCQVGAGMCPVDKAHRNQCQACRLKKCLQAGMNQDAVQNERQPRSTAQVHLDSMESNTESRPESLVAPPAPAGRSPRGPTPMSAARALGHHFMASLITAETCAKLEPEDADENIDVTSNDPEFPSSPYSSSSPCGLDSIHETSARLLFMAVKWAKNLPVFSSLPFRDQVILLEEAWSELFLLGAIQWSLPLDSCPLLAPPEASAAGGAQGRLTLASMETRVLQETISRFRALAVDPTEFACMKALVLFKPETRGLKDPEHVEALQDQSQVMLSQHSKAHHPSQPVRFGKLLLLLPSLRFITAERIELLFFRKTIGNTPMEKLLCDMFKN
NR2E3 ag-2: inhibitors of NR2E3-RetCOR corepressor binding, primary screen, NR2E3 agonist project, biochemical, TR-FRET, GST-NR2E3, biotin-RetCOR; Photoreceptor-specific nuclear receptor (Homo sapiens), Q9Y5X4; AID 2300, 2010; inhibition of corepressor binding, % at 4.78 µM; 1536-well; hit rate 0.12% among 320,000;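 active means percent inhibition above the cutoff of mean plus 3 SD of all tested compounds, set per screening campaign, cut at about 20% in these data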;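 further: 0% = DMSO wells and 100% = biotin wells as full block of FRET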
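Format: 1536-well format; test system: GST-NR2E3 and biotin-RetCOR proteins; read-out basis: percent inhibition of TR-FRET ratio; timing: 5 h incubation at 4 °C; detection: time-resolved FRET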
697 NFkB inh: inhibitors of PMA/ionomycin-induced NF-kB reporter, 697 cells, primary screen, B-cell NF-kB inhibitor project, cell-based, luminescence, uHTS. 697 B-cell NF-kB luciferase reporter, 16 h. inhibition, % at 4 µM. hit rate 0.33% among 330,000. AID 435022, 2010; in the data active means inhibition above about 35%
FGF22 binding: binders of human FGF22 protein, primary screen, FGF22 synaptogenesis inhibitor project, biophysical, thermal shift, single point; Fibroblast growth factor 22 (Homo sapiens), Q9HCT0; recombinant FGF22 thermal shift, SYPRO orange fluorescence; percent of sucrose octasulfate shift, DMSO zero; activity (Tm shift, normalised), % at 9.99 µM; hit rate 1.5% among 340,000;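 active means mean Tm shift, scaled 0 neutral to 100 positive control, at about 1.3% or above, every replicate too, limit read from the data; inconclusive means no clear call, values can overlap the other calls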
Target sequence (Q9HCT0 whole entry, looked up): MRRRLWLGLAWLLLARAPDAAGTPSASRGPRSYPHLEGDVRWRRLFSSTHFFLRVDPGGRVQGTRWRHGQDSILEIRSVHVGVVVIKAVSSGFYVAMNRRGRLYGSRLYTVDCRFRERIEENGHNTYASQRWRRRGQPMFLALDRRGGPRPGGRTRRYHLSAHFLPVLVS
Jurkat NFkB inh: inhibitors of induced NF-kB luciferase reporter, primary screen, TCR NF-kB activation inhibitor project, cell-based, luminescence, uHTS. hit rate 0.53% among 330,000. Jurkat, PMA/ionomycin-induced NF-kB luciferase reporter. inhibition, % at 4 µM. AID 435003, 2010; in the data active means inhibition above about 50%
miR-122 sensor: miR-122 Renilla sensor signal increase in Huh7, primary screen, miR-122 inhibitor project, cell-based, single point, plate reader; Huh7 miR-122 Renilla luciferase sensor, 48 h; neutral wells = 0, positive control = 100; activation (reporter increase), % at 12.5 µM; hit rate 0.3% among 340,000; AID 602342, 2012;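 active means mean replicate activation score at least 90 and every replicate individually at or above 90; inconclusive means only one of the two criteria met; inactive means neither criterion met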;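 further: higher luciferase means less miR-122 activity so hits act as miR-122 inhibitors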
* = called active by the depositor; ? = inconclusive; . = no result given; [ ] = dose if it differs, or a comment. Compounds with a hit are over-represented: about 2.2% of the library has one in this group of screens.

SMILES	NR2E3 ag-1	NR2E3 ag-2	697 NFkB inh	FGF22 binding	Jurkat NFkB inh	miR-122 sensor
Cc1cc(C)cc(NS(=O)(=O)c2ccc3oc(=O)ccc3c2)c1	12	2	-2	.	-23	105*
COc1ccc(-c2ccc([C@@H]3[C@@H](CO)N4CCCCN(C(=O)NC(C)C)C[C@@H]34)cc2)cc1	.	.	.	0	.	8[16.7 µM]
O=C(Nc1ccccc1)[C@@H]1[C@@H](CO)[C@@H]2Cn3c(cccc3=O)[C@H]1N2Cc1ccncc1	.	.	.	0	.	-6[16.7 µM]
C=CCNC(=O)Nc1ccc(Cl)cn1	-7	1	8	43*	-9	.
C[C@@H]1CCCCO[C@@H](CN(C)C(=O)CCCN(C)C)[C@@H](C)CN([C@H](C)CO)C(=O)c2cc(NS(=O)(=O)c3cccs3)ccc2O1	.	.	.	0	.	8[16.7 µM]
CC1(C)CC(=O)C2=C(C1)N(c1ccc(F)cc1)C(=O)CC2c1ccccc1 (configuration not stated)	-13	2	-29	.	1	-4
Cc1ccccc1NS(=O)(=O)c1ccc2[nH]c(=O)[nH]c2c1	-17	2	5	43*	8	9
COc1ccc(CNC(=O)Cc2nn(C)c(=O)c3ccccc23)cc1	102*	-4	-19	.	20	-7
Oc1c(N=Nc2ccc(F)cc2)ccc2ccccc12	-117	-1	-243	0	-141	.
COc1ccc(S(=O)(=O)Nc2ccc3c(c2)C(=O)N([C@H](C)CO)C[C@H](C)[C@@H](CN(C)S(=O)(=O)c2cn(C)cn2)OCCCC[C@@H](C)O3)cc1	.	.	.	0	.	-5[16.7 µM]
O=C(N/N=C/C=C/c1ccccc1)c1cccs1	-19	-5	-33	43*	-41	.
C[C@@H]1CCCCO[C@@H](CN(C)S(=O)(=O)c2cn(C)cn2)[C@H](C)CN([C@@H](C)CO)C(=O)c2cc(NC(=O)C3CCCCC3)ccc2O1	.	.	.	-1	.	29[16.7 µM]
CC(C)CC1NC(=O)N(CCCCN2C(=O)c3ccccc3C2=O)C1=O (configuration not stated)	-3	-2	-2	44*	-2	.
Cc1ccccc1-c1ccccc1N	-17	3	0	44*	-5	1
O=C(CC(F)(F)F)N1C[C@@H]2[C@H](c3ccccc31)[C@H](CO)N2CC1CCCCC1	.	.	.	0	.	8[16.7 µM]
CCCN1C(=O)c2ccccc2NC1c1ccc(OC)cc1OC (configuration not stated)	-18	-1	-23	.	-9	-3
COc1ccc(C)cc1NS(=O)(=O)c1ccc2c(c1)NC(=O)C(C)S2 (configuration not stated)	8	1	-31	0	-11	.
C[C@@H]1CCCCO[C@@H](CN(C)CC2CC2)[C@@H](C)CN([C@H](C)CO)C(=O)c2cc(NC(=O)NC3CCCCC3)ccc2O1	.	.	.	0	.	1[16.7 µM]
COc1ccc(NC(=O)c2ccc(NC(=O)CN3CCN(c4ccc(O)cc4)CC3)cc2)cc1	-20	.	.	0	.	1
COCCN(C)C(=O)CC1C(=O)NCCN1CC(c1ccccc1)c1ccccc1 (configuration not stated)	-21	0	1	44*	-2	.
CCCC#Cc1ccc2c(c1)O[C@H](CN(C)C(=O)c1ccccn1)[C@H](C)CN([C@H](C)CO)S2(=O)=O	.	.	.	0	.	-3[16.7 µM]
Cn1c(=O)c2c(nc(Sc3ncnn3CC(=O)NC(C)(C)C)n2C)n(C)c1=O	5	3	7	43*	1	-1
CSc1nc(C(=O)N2CCc3c([nH]c4ccccc34)C2c2ccccn2)cs1 (configuration not stated)	-2	0	-10	0	1	10
COc1ccc(COC(=O)CCc2c[nH]c3ccccc23)cc1F	-14	4	-3	0	31	1
Cc1ccc(/C=N/NC(=O)CNC(=O)c2cccc([N+](=O)[O-])c2C)o1	10	4	6	43*	-4	.
SMILES	NR2E3 ag-1	NR2E3 ag-2	697 NFkB inh	FGF22 binding	Jurkat NFkB inh	miR-122 sensor
Cc1cc(OCC(=O)NCCc2ccc(Cl)cc2)c2c(C)cc(=O)oc2c1	20	1	-14	43*	16	2
Cc1cccc(Nc2nc(N)nc(-c3oc4ccccc4c3C)n2)c1	-135	0	-97	39*	-17	9
COC(=O)c1c(NC(=O)CC2SC(N)=NC2=O)sc(C)c1C (configuration not stated)	5	4	16	44*	6	.
Cc1ccc(S(=O)(=O)Nc2ccc3c(c2)C(=O)N([C@@H](C)CO)C[C@H](C)[C@@H](CN(C)Cc2ccc(Cl)c(Cl)c2)OCCCC[C@H](C)O3)cc1	.	.	.	.	.	-7[16.7 µM]
CC(=O)Nc1ccc2c(c1)C(=O)N(C)[C@H]1CC[C@H](CC(=O)Nc3ccc4c(c3)CCC4)O[C@@H]1CO2	.	.	.	.	.	-20[16.7 µM]
CC1(C)Cc2c(sc(NC(=S)NC(=O)c3ccccc3)c2C(=O)O)CO1	-24	2	5	44*	16	.
CC(C)(C)[S@](=O)N1Cc2cc(C(=O)NCCN3CCCCC3)nc(-c3cccc(-c4ccc(C#N)cc4)c3)c2[C@@H]1CCO	.	.	.	0	.	.
CCCCN=C1NN=C(c2ccc3c(c2)OCCO3)CS1	-107	-2	-74	0	-34	0
CCc1ccc(NC(=O)CSc2nc3ccsc3c(=O)n2CCCCCC(=O)O)cc1	2	-2	8	43*	-10	.
COc1ccc(C(=O)C2CCCN(C(=O)COc3ccc(C(C)=O)cc3)C2)cc1F (configuration not stated)	3	-4	18	44*	-4	.
C[C@H]1CN([C@@H](C)CO)S(=O)(=O)c2ccc(C3=CCCCC3)cc2O[C@@H]1CN(C)Cc1cncnc1	.	.	.	0	.	-8[16.7 µM]
O=S(=O)(Nc1ccc(N2CCOCC2)cc1)c1cc(Cl)ccc1Cl	24	-1	16	-1	5	94*
CN(C)S(=O)(=O)n1cc(/C=C(\NC(=O)c2ccccc2Cl)C(=O)NCCCn2ccnc2)c2ccccc21	-22	0	3	0	8	125*
CCNC(=O)C1(C)CCCN(C(=O)c2sc(-c3ccccc3)nc2C)C1 (configuration not stated)	-9	.	.	43*	.	-3
NC(=NCCc1ccccc1)NS(=O)(=O)c1cccs1	5	4	14	43*	5	.
COC(=O)c1oc2ccccc2c1NC(=O)c1ccccc1O	-2	5	17	43*	-15	-3
COc1ccccc1C1=NOC(COC(=O)c2ccc(Br)cc2)C1 (configuration not stated)	5	5	-8	43*	5	-2
Cn1cc(/C=N/NC(=O)c2cc3cc(Br)ccc3o2)c2ccccc21	-1	-2	10	0	-1	0
